Source: PubChem BioAssay (Johns Hopkins Ion Channel Center)
Hits are enriched below; roughly 2.3% of the tested compounds scored in any of these assays.
TRPC6 activator = mouse TRPC6 channel activation; Q61143; HEK293-TRPC6 membrane potential dye fluorescence; hits give high values; B-score at 10 µM; actives 0.13% (n = 310,000); AID 2550;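 active = B-score of the integrated fluorescence ratio above library mean plus 3 SD, and starting fluorescence ratio within library mean plus 5 SD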;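 also: higher score means more depolarization so channel activation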
TRPC4 inh = inhibitors of mouse TRPC4 channel; Q9QUQ5; HEK293 TRPC4beta/mu-opioid, DAMGO-evoked Fluo4 calcium flux; hits give low values; B-score at 10 µM; actives 0.39% (n = 300,000);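 active = B-score over 3 SD under the library average, no early fluorescence shift, positive overall ratio signal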
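Assay system: HEK293 cells with stable TRPC4beta plus mu-opioid receptor expression; Probe or stimulus: DAMGO in two steps, submaximal then maximal; Dosing: single-point compound dosing; Measured by: Fluo4 calcium-dye fluorescence, kinetic read; Read-out basis: B score from integrated Fluo4 fluorescence ratio.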
TRPC4 potent = allosterically enhances the mouse TRPC4 cation channel; Q9QUQ5; HEK293 TRPC4beta/mu-opioid, DAMGO EC20, Fluo-4 Ca2+ flux; hits give high values; B-score at 10 µM; actives 0.42% (n = 310,000);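 active = B-score of calcium response area above 5 SD of library B-scores, with initial fluorescence ratio within 5 SD of library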;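 also: B-score of integrated fluorescence ratio over time as area under calcium response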
TRPC4 agonist = TRPC4 (mouse) channel activation | Q9QUQ5 | HEK293 TRPC4beta/mu-opioid, Fluo4 calcium fluorescence; hits give high values | B-score at 10 µM | actives 0.49% (n = 310,000);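 active = B-score above 5 SD of library B-scores, and initial fluorescence ratio not above library mean plus 5 SD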;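 also: positive B-score marks a calcium rise read as TRPC4 activation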
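system = HEK293 cells stably co-expressing mouse TRPC4beta and mu-opioid receptor | schedule = Fluo4 dye loading 45 min at room temperature, 110 s recording | measure = B-scored integrated calcium fluorescence ratio | signal = Fluo4 calcium-sensitive dye fluorescence, kinetic, 1 Hz baseline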
TRPC6 inhibitor = blocks the mouse TRPC6 cation channel | actives 1.1% (n = 310,000) | HEK293-TRPC6, membrane potential dye, ACh-evoked depolarization; hits give low values | Q61143 | B-score at 10 µM;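 active = B-score under library mean minus 3 SD, initial fluorescence not abnormally high, positive integrated signal ratio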;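 also: B-score derived from integrated fluorescence ratio over the kinetic read; more negative B-score means stronger inhibition of depolarization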
Numbers without * were called inactive; i = inactive; nt = no result shown.

SMILES	TRPC6 activator	TRPC4 inh	TRPC4 potent	TRPC4 agonist	TRPC6 inhibitor
Cc1ccc(NC(=O)NC(=O)CN2C(=O)NC3(CCCCCCC3)C2=O)c(C)c1	i	i	i	i	-5.6*
Cc1noc(C)c1COC(=O)c1cccnc1Cl	i	i	i	i	i
Cc1ccc2nc3c(c(C(=O)O)c2c1)CCC3	i	i	i	i	i
CCCC(O)(c1ccc(Cl)cc1)C(CN1CCOCC1)c1ccccc1 (centres undefined)	i	-5*	i	i	i
CCC(=O)Nc1nc2ccccc2n1CCN(CC)CC	i	i	11*	i	i
Cn1c(=O)c2c(nc(CN3CCc4ccccc4C3)n2Cc2cccc(Cl)c2)n(C)c1=O	i	i	73*	i	i
CC(C)CN(CC(C)C)c1nc(N)c(C#N)c(CC#N)c1C#N	i	-6*	i	i	i
O=C1CCC(C(=O)N2CCN(c3cnccn3)CC2)CN1CCc1ccc(Cl)cc1 (centres undefined)	i	i	i	i	i
Cn1c(N2CCC(C(N)=O)CC2)nc2c1c(=O)n(Cc1ccc(Br)cc1)c(=O)n2C	i	i	15*	i	i
Cc1onc(-c2ccccc2)c1C(=O)NNC(=S)NC(=O)/C=C/c1ccccc1	i	-7*	i	59*	i
O=C(c1ccc(Cl)c(S(=O)(=O)N2CCCCCC2)c1)N1CCN(c2ccccc2O)CC1	i	i	i	i	i
CC(=NCCN1CCN(C(C)=C2C(=O)c3ccccc3C2=O)CC1)C1=C(O)CC(C)(C)CC1=O	i	i	14*	i	i
CC(=O)Nc1ccc(NC(=O)C(C)OC(=O)C(C)SCC(=O)Nc2ccc(F)cc2)cc1 (centres undefined)	i	i	i	i	i
COc1cccc(CN2CCNC(=O)C2CC(=O)N(C)CCc2ccccn2)c1OC (centres undefined)	i	i	i	93*	i
O=[N+]([O-])c1ccc(N2CCN(CCOc3nonc3-c3ccccc3)CC2)c(Cl)c1	i	i	17*	i	i
N#Cc1c(NCCCO)nc(-c2ccccc2)c2c1CCCC2	i	i	i	49*	i
Clc1ccc(-c2c[n+](Cc3ccc(Br)cc3)c3n2CCCCC3)cc1	i	i	i	i	i
COc1cccc(NC(=S)N2CCn3c(nc4ccccc43)C2)c1	i	i	i	i	i
CCOC(=O)/C(C#N)=C/c1c(N2CCN(c3ccc(OC)cc3)CC2)nc2c(C)cccn2c1=O	i	i	11*	i	i
O=C(Nc1ccc(F)cc1)Nc1cc(S(=O)(=O)N2CCOCC2)ccc1N1CCCC1	i	i	39*	i	i
COc1ccccc1C(=O)NC(=O)COC(=O)CN1C(=O)NC(C)(C)C1=O	i	i	i	i	i
CCCOc1ccc(C2=CSC3=NCCN23)cc1[N+](=O)[O-]	i	i	i	i	-6.2*
CCN1/C(=C/C=C/C=C/c2sc3ccccc3[n+]2CC)Sc2ccccc21	i	i	i	i	i
COc1ccc(CNCc2cccc(Oc3ccccc3)c2)cc1	i	-6*	i	i	i
NS(=O)(=O)c1ccc(Nc2nc(-c3ccc(O)cc3O)cs2)cc1	i	-6*	i	i	i
SMILES	TRPC6 activator	TRPC4 inh	TRPC4 potent	TRPC4 agonist	TRPC6 inhibitor
O=C(O)Cc1cn(-c2ccccc2)nc1-c1ccccc1	i	i	i	i	i
COC(CNc1nc(SC)nc2sc3c(c12)CCN(C)C3)OC	i	i	i	i	i
N#C/C(=C/c1cccn1-c1cccc(C(=O)O)c1)c1ccc(F)cc1	i	i	i	i	i
Cc1ccc(C2(O)CN(c3ccccc3C)C3=[N+]2CCS3)cc1 (centres undefined)	i	i	i	106*	i
Cc1cc(-c2ccc(C)c(S(=O)(=O)N3CCN(c4ccc([N+](=O)[O-])cc4)CC3)c2)on1	i	i	i	i	i
Cc1ccccc1C(=O)Nc1ccc(C(=O)N/N=C/c2ccc(O)cc2)cc1	i	i	i	i	i
O=C(OCCCCN1C(=O)c2ccccc2C1=O)c1ccc(S(=O)(=O)N2CCCC2)cc1	i	i	17*	i	i
CN(CC(=O)Nc1cccc(F)c1)C(=O)c1ccc(COc2ccccc2)cc1	i	i	i	i	i
CN(C)CC1CCCCC1OC(=O)c1ccc(Br)cc1 (centres undefined)	i	-6*	i	i	i
O=C(NCCO)C(=O)c1c(-c2ccc(Cl)cc2)cc2ccccn12	i	i	i	i	i
CC(C)(C)n1ncc2c(=O)n(CC(=O)NCCc3ccccc3)cnc21	i	nt	i	i	i
O=C(CN1CCN(S(=O)(=O)c2cc(Cl)ccc2Cl)CC1)Nc1ccc2c(c1)OCCO2	i	i	i	57*	-5.6*
Cc1cccc(N2CCN(C(=O)c3ccc(N4CCCC4=O)cc3)CC2C)c1 (centres undefined)	i	i	i	i	i
C=CCc1ccc(OCC(O)CN2CCN(c3ccccc3OC)CC2)c(OC)c1 (centres undefined)	i	i	i	i	i
CN(Cc1ccc(OC(F)F)cc1)C(=O)c1ccccc1Sc1ccccc1C#N	i	i	i	i	i
CS(=O)(=O)N(CC(=O)Nc1cccc(Br)c1)Cc1ccccc1	i	i	i	i	i
CC(C)c1cc(C(=O)N2CCCC(C(=O)c3ccc4ccccc4c3)C2)on1 (centres undefined)	i	i	i	i	i
Cc1ccc(-c2ccc3c(c2)S(=O)(=O)c2ccccc2C3=O)cc1	i	i	29*	i	i
O=C(NNC(=S)Nc1ccccc1)c1ccco1	i	i	i	i	i
Cc1ccc2cc(CCl)c(Cl)nc2c1	i	i	i	i	i
CN(C)CCCN(C(=O)c1ccc(S(=O)(=O)N2CCCCCC2)cc1)c1nc2c(F)cccc2s1	i	-6*	i	54*	i
CC1(c2ccc(OC(F)F)cc2)NC(=O)N(CC(=O)Nc2ccc(F)cc2)C1=O (centres undefined)	i	i	i	i	i
CC1OC(O[C@H]2CC[C@]3(C)C4C=C[C@]56OC[C@@]7(CC[C@@H](C)[C@H](C)C75)[C@H](O)C[C@@]6(C)[C@]4(C)CC[C@H]3C2(C)C)C(OC2OC(CO)C(O)C(O)C2OC2OCC(O)C(O)C2O)C(O)C1O (some centres undefined)	13*	i	11*	356*	i
